# Laboratory results as given in ChEMBL document CHEMBL1154872, “Design, synthesis, and biological evaluation of novel pyrimidine derivatives as CDK2 inhibitors” (Eur J Med Chem, 2010).
# How the values were obtained:
# [1] = biological target: Cyclin-dependent kinase 2/cyclin A (Homo sapiens, UniProt P24941); assay: Inhibition of human recombinant CDK2/cyclin A expressed in baculovirus-infected insect Sf21 cells after 10 mins
# [2] = test system: A-431; assay: Growth inhibition of human A431 cells after 2 days by sulforhodamine B assay; format: functional; conditions: A-431, 48 h
# How it was run: (§1)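 Cells kept in RPMI 1640 with 10% FBS at 37 °C, 5% CO2; 1000 cells/well plated, compounds added next day at various concentrations, 2 days exposure. Fixed with 4% formalin 30 min, stained 0.1% SRB 30 min, acetic acid washes, dye eluted in 0.1 M Tris-HCl pH 8.0, A520 read. Triplicate, averaged; time-zero absorbance = 0%, untreated 2-day growth = 100%.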
# [3] = test system: HCT-116; assay: Growth inhibition of human HCT116 cells after 2 days by sulforhodamine B assay; format: functional; conditions: HCT-116, 48 h; how it was run: as §1
# [4] = biological target: Epidermal growth factor receptor (Homo sapiens, UniProt P00533); assay: Inhibition of EGFR
# Sequence of Epidermal growth factor receptor (P00533 whole entry): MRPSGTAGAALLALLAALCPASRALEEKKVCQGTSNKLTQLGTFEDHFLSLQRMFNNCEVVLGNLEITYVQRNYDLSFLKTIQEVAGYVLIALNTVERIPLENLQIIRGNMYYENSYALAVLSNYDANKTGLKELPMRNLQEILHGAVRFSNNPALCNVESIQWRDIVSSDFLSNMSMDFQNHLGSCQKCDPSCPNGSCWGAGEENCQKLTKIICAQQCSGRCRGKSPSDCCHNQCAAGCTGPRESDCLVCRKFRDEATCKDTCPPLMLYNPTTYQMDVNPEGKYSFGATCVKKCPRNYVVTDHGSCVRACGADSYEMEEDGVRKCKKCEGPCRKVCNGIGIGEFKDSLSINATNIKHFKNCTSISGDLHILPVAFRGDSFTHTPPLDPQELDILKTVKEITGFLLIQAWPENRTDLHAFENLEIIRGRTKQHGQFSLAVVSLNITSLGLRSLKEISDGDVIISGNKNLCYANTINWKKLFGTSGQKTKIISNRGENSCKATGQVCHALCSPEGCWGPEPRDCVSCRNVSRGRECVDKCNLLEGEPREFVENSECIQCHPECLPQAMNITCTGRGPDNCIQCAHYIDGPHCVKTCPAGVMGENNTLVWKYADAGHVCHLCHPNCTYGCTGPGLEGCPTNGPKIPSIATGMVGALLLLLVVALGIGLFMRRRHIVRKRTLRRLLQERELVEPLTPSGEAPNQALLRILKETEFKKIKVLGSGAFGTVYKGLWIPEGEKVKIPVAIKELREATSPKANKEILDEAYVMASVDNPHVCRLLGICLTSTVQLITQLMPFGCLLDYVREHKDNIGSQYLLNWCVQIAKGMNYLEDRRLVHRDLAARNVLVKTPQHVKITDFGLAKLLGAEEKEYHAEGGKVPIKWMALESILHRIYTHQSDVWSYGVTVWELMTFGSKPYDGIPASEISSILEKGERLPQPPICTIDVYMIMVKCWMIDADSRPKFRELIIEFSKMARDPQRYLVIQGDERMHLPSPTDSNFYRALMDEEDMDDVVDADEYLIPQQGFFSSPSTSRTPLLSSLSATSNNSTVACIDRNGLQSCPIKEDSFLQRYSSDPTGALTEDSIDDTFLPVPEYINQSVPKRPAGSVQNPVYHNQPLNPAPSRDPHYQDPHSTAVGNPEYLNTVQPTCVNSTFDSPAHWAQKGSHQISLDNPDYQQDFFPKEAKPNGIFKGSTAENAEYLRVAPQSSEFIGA
Structure (SMILES),IC50 [1],GI50 [2],GI50 [3],IC50 [4]
CC1=C(C(=O)Nc2cccc([N+](=O)[O-])c2)C(c2ccc(O)cc2O)NC(Nc2ccc(S(=O)(=O)Nc3ncccn3)cc2)=N1 (centres undefined),57.5 µM,69.2 µM,77.5 µM,88.3 µM
CC1=C(C(=O)Nc2cccc([N+](=O)[O-])c2)C(c2ccc(O)cc2O)NC(Nc2ccc(S(=O)(=O)Nc3nc(C)cc(C)n3)cc2)=N1 (centres undefined),11.5 µM,3.94 µM,8.99 µM,79.8 µM
CC1=C(C(=O)Nc2cccc([N+](=O)[O-])c2)C(c2ccc(O)cc2O)NC(Nc2ccc(S(=O)(=O)Nc3cc(C)on3)cc2)=N1 (centres undefined),0.9 µM,2.94 µM,16.6 µM,> 100 µM
CC1=C(C(=O)Nc2cccc([N+](=O)[O-])c2)C(c2ccc(O)cc2O)NC(NN2C(=O)/C(=C\c3cccs3)SC2=S)=N1 (centres undefined),0.3 µM,2.78 µM,4.5 µM,80.6 µM
CC1=C(C(=O)Nc2cccc([N+](=O)[O-])c2)C(c2ccc(O)cc2O)NC(NN2C(=O)/C(=C\c3ccccc3)SC2=S)=N1 (centres undefined),28.2 µM,24.3 µM,16.6 µM,> 100 µM
CC1=C(C(=O)Nc2cccc([N+](=O)[O-])c2)C(c2ccc(O)cc2O)NC(NN)=N1 (centres undefined),> 100 µM,24.3 µM,47.7 µM,47.9 µM
CC1=C(C(=O)Nc2cccc([N+](=O)[O-])c2)C(c2ccc(O)cc2O)NC(NN2C(=O)/C(=C\c3ccco3)SC2=S)=N1 (centres undefined),0.4 µM,28.9 µM,> 100 µM,99.3 µM
CC1=C(C(=O)Nc2cccc([N+](=O)[O-])c2)C(c2ccc(O)cc2O)NC(N/N=C/c2cccs2)=N1 (centres undefined),22.9 µM,19.1 µM,38.2 µM,> 100 µM
Cc1nc(S(=O)(=O)Cc2ccccc2)nc(-c2ccc(O)cc2O)c1C(=O)Nc1cccc([N+](=O)[O-])c1,0.9 µM,28.9 µM,10.9 µM,> 100 µM
CC1=C(C(=O)Nc2cccc([N+](=O)[O-])c2)C(c2ccc(O)cc2O)NC(N/N=C/c2ccco2)=N1 (centres undefined),3.8 µM,2.91 µM,8.89 µM,> 100 µM
CC1=C(C(=O)Nc2ccc(C)cc2)C(c2ccc(O)cc2O)NC(Nc2ccc([N+](=O)[O-])cc2Cl)=N1 (centres undefined),44.9 µM,31.9 µM,28.2 µM,60.9 µM
CC1=C(C(=O)Nc2cccc([N+](=O)[O-])c2)C(c2ccc(O)cc2O)NC(NCc2ccccc2)=N1 (centres undefined),46.8 µM,35.6 µM,> 100 µM,> 100 µM
CC1=C(C(=O)Nc2cccc([N+](=O)[O-])c2)C(c2ccc(O)cc2O)NC(Nc2ccc([N+](=O)[O-])cc2Cl)=N1 (centres undefined),8.1 µM,3.94 µM,10.9 µM,> 100 µM
Cc1ccc(NC(=O)c2c(C)nc(S(=O)(=O)Cc3ccccc3)nc2-c2ccc(O)cc2O)cc1,48.3 µM,32 µM,23.4 µM,> 100 µM
CC1=C(C(=O)Nc2ccc(C)cc2)C(c2ccc(O)cc2O)NC(SCc2ccccc2)=N1 (centres undefined),25.4 µM,20.8 µM,14.5 µM,93.5 µM
CC1=C(C(=O)Nc2cccc([N+](=O)[O-])c2)C(c2ccc(O)cc2O)NC(SCc2ccccc2)=N1 (centres undefined),24.6 µM,> 100 µM,29 µM,55.6 µM
CC1=NN(C2=NC(C)=C(C(=O)Nc3cccc([N+](=O)[O-])c3)C(c3ccc(O)cc3O)N2)C(=O)/C1=C/c1ccco1 (centres undefined),10.3 µM,15.8 µM,> 100 µM,> 100 µM
CC1=NN(C2=NC(C)=C(C(=O)Nc3cccc([N+](=O)[O-])c3)C(c3ccc(O)cc3O)N2)C(=O)/C1=C/c1cccs1 (centres undefined),3.1 µM,37.1 µM,26.5 µM,> 100 µM
CC1=C(C(=O)Nc2ccc(C)cc2)C(c2ccc(O)cc2O)NC(NCc2ccccc2)=N1 (centres undefined),> 100 µM,42.7 µM,66.7 µM,23.5 µM
COc1cccc2c1C(=O)c1c(O)c3c(c(O)c1C2=O)C[C@@](O)(C(=O)CO)C[C@@H]3O[C@H]1C[C@H](N)[C@H](O)[C@H](C)O1 [DOXORUBICIN],,0.18 µM,0.13 µM,
CC[C@H](CO)Nc1nc(NCc2ccccc2)c2c(n1)N(C(C)C)CN2 [RESCOVITINE],0.5 µM,,,
